From ChEMBL document CHEMBL2177062, “Bile acid-based 1,2,4-trioxanes: synthesis and antimalarial assessment” (J Med Chem, 2012)
Active and inactive are the calls of the source. The rule behind the calls is not given here.

system: Plasmodium yoelii nigeriensis; experiment: Antimalarial activity in multidrug-resistant Plasmodium yoelii nigeriensis infected Swiss mouse assessed as disease cure at 96 mg/kg, po two devided dose daily for 4 days by 28 day survival assay; format: functional; conditions: not given
Outline: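 Swiss mice of either sex (20 2 g) inoculated ip with 1 × 10⁶ MDR P. yoelii nigeriensis (chloroquine-, mefloquine-, halofantrine-resistant) parasites on day 0. Five mice per dose. Oral dosing in groundnut oil (0.1 mL per dose) from day 0 to 3, as two divided doses daily. Thin blood smears on day 4, then twice weekly to day 28. Mice without patent infection by day 28 scored cured; % protection = fraction of mice cured. β-arteether as positive control.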

| Compound | Activity |
| --- | --- |
| C=C(c1ccc(F)cc1)[C@@H]1CO[C@@]2(CC[C@@]3(C)[C@H](CC[C@@H]4[C@@H]3CC[C@]3(C)[C@@H]([C@H](C)CCC(=O)OC)CC[C@@H]43)C2)OO1 (relative stereo; form 2) [listing 1 of 2 here] | inactive |
| C=C(c1ccc(Br)cc1)[C@@H]1CO[C@@]2(CC[C@@]3(C)[C@H](CC[C@@H]4[C@@H]3CC[C@]3(C)[C@@H]([C@H](C)C(C)=O)CC[C@@H]43)C2)OO1 (relative stereo; form 2) [listing 1 of 2 here] | inactive |
| C=C(c1ccccc1)[C@@H]1CO[C@@]2(CC[C@@]3(C)[C@H](CC[C@@H]4[C@@H]3CC[C@]3(C)[C@@H]([C@H](C)CCC(=O)OC)CC[C@@H]43)C2)OO1 (relative stereo; form 2) [listing 1 of 2 here] | inactive |
| C=C(c1ccc(Br)cc1)[C@@H]1CO[C@@]2(CC[C@@]3(C)[C@H](CC[C@@H]4[C@@H]3CC[C@]3(C)[C@@H](C(C)=O)CC[C@@H]43)C2)OO1 (relative stereo; form 2) [listing 1 of 2 here] | inactive |
| C=C(c1ccc(F)cc1)[C@@H]1CO[C@@]2(CC[C@@]3(C)[C@H](CC[C@@H]4[C@@H]3CC[C@]3(C)[C@@H](O)CC[C@@H]43)C2)OO1 (relative stereo; form 1) | inactive |
| C=C(c1ccccc1)[C@@H]1CO[C@@]2(CC[C@@]3(C)[C@H](CC[C@@H]4[C@@H]3CC[C@]3(C)[C@@H](O)CC[C@@H]43)C2)OO1 (relative stereo; form 1) [listing 1 of 2 here] | inactive |
| C=C(c1ccc(Br)cc1)[C@@H]1CO[C@@]2(CC[C@@]3(C)[C@H](CC[C@@H]4[C@@H]3CC[C@]3(C)[C@@H]([C@H](C)C(C)=O)CC[C@@H]43)C2)OO1 (relative stereo; form 1) [listing 1 of 2 here] | inactive |
| C=C(c1ccccc1)[C@@H]1CO[C@@]2(CC[C@@]3(C)[C@H](CC[C@@H]4[C@@H]3CC[C@]3(C)[C@@H](C(C)=O)CC[C@@H]43)C2)OO1 (relative stereo; form 1) [listing 1 of 2 here] | inactive |
| C=C(c1ccc(Cl)cc1)[C@@H]1CO[C@@]2(CC[C@@]3(C)[C@H](CC[C@@H]4[C@@H]3CC[C@]3(C)[C@@H](C(C)=O)CC[C@@H]43)C2)OO1 (relative stereo; form 1) [listing 1 of 2 here] | inactive |
| C=C(c1ccc(F)cc1)[C@@H]1CO[C@@]2(CC[C@@]3(C)[C@H](CC[C@@H]4[C@@H]3CC[C@]3(C)[C@@H]([C@H](C)C(C)=O)CC[C@@H]43)C2)OO1 (relative stereo; form 1) [listing 1 of 2 here] | inactive |
| C=C(c1ccc(Br)cc1)[C@@H]1CO[C@@]2(CC[C@@]3(C)[C@H](CC[C@@H]4[C@@H]3CC[C@]3(C)[C@@H](O)CC[C@@H]43)C2)OO1 (relative stereo; form 1) [listing 1 of 2 here] | inactive |
| C=C(c1ccc(Br)cc1)[C@@H]1CO[C@@]2(CC[C@@]3(C)[C@H](CC[C@@H]4[C@@H]3CC[C@]3(C)[C@@H]([C@H](C)CCC(=O)OC)CC[C@@H]43)C2)OO1 (relative stereo; form 2) [listing 1 of 2 here] | inactive |
| C=C(c1ccc(Br)cc1)[C@@H]1CO[C@@]2(CC[C@@]3(C)[C@H](CC[C@@H]4[C@@H]3CC[C@]3(C)[C@@H]([C@H](C)CCC(=O)OC)CC[C@@H]43)C2)OO1 (relative stereo; form 1) [listing 1 of 2 here] | inactive |
| C=C(c1ccc(F)cc1)[C@@H]1CO[C@@]2(CC[C@@]3(C)[C@H](CC[C@@H]4[C@@H]3CC[C@]3(C)[C@@H]([C@H](C)CCC(=O)OC)CC[C@@H]43)C2)OO1 (relative stereo; form 1) [listing 1 of 2 here] | inactive |
| C=C(c1ccccc1)[C@@H]1CO[C@@]2(CC[C@@]3(C)[C@H](CC[C@@H]4[C@@H]3CC[C@]3(C)[C@@H]([C@H](C)C(C)=O)CC[C@@H]43)C2)OO1 (relative stereo; form 1) | inactive |
| C=C(c1ccc(Cl)cc1)[C@@H]1CO[C@@]2(CC[C@@]3(C)[C@H](CC[C@@H]4[C@@H]3CC[C@]3(C)[C@@H]([C@H](C)CCC(=O)OC)CC[C@@H]43)C2)OO1 (relative stereo; form 2) [listing 1 of 2 here] | inactive |
| C=C(c1ccc(Cl)cc1)[C@@H]1CO[C@@]2(CC[C@@]3(C)[C@H](CC[C@@H]4[C@@H]3CC[C@]3(C)[C@@H]([C@H](C)C(C)=O)CC[C@@H]43)C2)OO1 (relative stereo; form 2) [listing 1 of 2 here] | inactive |
| C=C(c1ccccc1)[C@@H]1CO[C@@]2(CC[C@@]3(C)[C@H](CC[C@@H]4[C@@H]3CC[C@]3(C)[C@@H]([C@H](C)CCC(=O)OC)CC[C@@H]43)C2)OO1 (relative stereo; form 1) [listing 1 of 2 here] | inactive |
| C=C(c1ccc(Cl)cc1)[C@@H]1CO[C@@]2(CC[C@@]3(C)[C@H](CC[C@@H]4[C@@H]3CC[C@]3(C)[C@@H]([C@H](C)C(C)=O)CC[C@@H]43)C2)OO1 (relative stereo; form 1) [listing 1 of 2 here] | inactive |
| C=C(c1ccc(Cl)cc1)[C@@H]1CO[C@@]2(CC[C@@]3(C)[C@H](CC[C@@H]4[C@@H]3CC[C@]3(C)[C@@H]([C@H](C)CCC(=O)OC)CC[C@@H]43)C2)OO1 (relative stereo; form 1) [listing 1 of 2 here] | inactive |

system: Plasmodium yoelii nigeriensis; experiment: Antimalarial activity in multidrug-resistant Plasmodium yoelii nigeriensis infected Swiss mouse assessed as suppression of parasitaemia at 96 mg/kg, po two devided dose daily for 4 days; format: functional; conditions: 96 mg/kg
Outline: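 Swiss mice of either sex (20 2 g) inoculated ip with 1 × 10⁶ MDR P. yoelii nigeriensis parasites on day 0. Five mice per dose, given oral doses in groundnut oil from day 0 to 3, twice daily. Parasitaemia read from thin blood smears on day 4. Suppression = [(C − T)/C] × 100 versus untreated controls. 100% means no parasites seen in 50 oil-immersion fields.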

| Compound | Activity [%] |
| --- | --- |
| C=C(c1ccc(Br)cc1)[C@@H]1CO[C@@]2(CC[C@@]3(C)[C@H](CC[C@@H]4[C@@H]3CC[C@]3(C)[C@@H](C(C)=O)CC[C@@H]43)C2)OO1 (relative stereo; form 2) [listing 2 of 2 here] | 89.78 |
| C=C(c1ccc(Br)cc1)[C@@H]1CO[C@@]2(CC[C@@]3(C)[C@H](CC[C@@H]4[C@@H]3CC[C@]3(C)[C@@H]([C@H](C)C(C)=O)CC[C@@H]43)C2)OO1 (relative stereo; form 2) [listing 2 of 2 here] | 41.83 |
| C=C(c1ccc(Br)cc1)[C@@H]1CO[C@@]2(CC[C@@]3(C)[C@H](CC[C@@H]4[C@@H]3CC[C@]3(C)[C@@H]([C@H](C)CCC(=O)OC)CC[C@@H]43)C2)OO1 (relative stereo; form 2) [listing 2 of 2 here] | 18.57 |
| C=C(c1ccc(Br)cc1)[C@@H]1CO[C@@]2(CC[C@@]3(C)[C@H](CC[C@@H]4[C@@H]3CC[C@]3(C)[C@@H]([C@H](C)CCC(=O)OC)CC[C@@H]43)C2)OO1 (relative stereo; form 1) [listing 2 of 2 here] | 64.31 |
| C=C(c1ccc(Cl)cc1)[C@@H]1CO[C@@]2(CC[C@@]3(C)[C@H](CC[C@@H]4[C@@H]3CC[C@]3(C)[C@@H]([C@H](C)CCC(=O)OC)CC[C@@H]43)C2)OO1 (relative stereo; form 1) [listing 2 of 2 here] | 56.02 |
| C=C(c1ccc(F)cc1)[C@@H]1CO[C@@]2(CC[C@@]3(C)[C@H](CC[C@@H]4[C@@H]3CC[C@]3(C)[C@@H]([C@H](C)CCC(=O)OC)CC[C@@H]43)C2)OO1 (relative stereo; form 2) [listing 2 of 2 here] | 33.13 |
| C=C(c1ccc(Cl)cc1)[C@@H]1CO[C@@]2(CC[C@@]3(C)[C@H](CC[C@@H]4[C@@H]3CC[C@]3(C)[C@@H]([C@H](C)C(C)=O)CC[C@@H]43)C2)OO1 (relative stereo; form 1) [listing 2 of 2 here] | 100 |
| C=C(c1ccc(Cl)cc1)[C@@H]1CO[C@@]2(CC[C@@]3(C)[C@H](CC[C@@H]4[C@@H]3CC[C@]3(C)[C@@H]([C@H](C)CCC(=O)OC)CC[C@@H]43)C2)OO1 (relative stereo; form 2) [listing 2 of 2 here] | 45.23 |
| C=C(c1ccccc1)[C@@H]1CO[C@@]2(CC[C@@]3(C)[C@H](CC[C@@H]4[C@@H]3CC[C@]3(C)[C@@H]([C@H](C)CCC(=O)OC)CC[C@@H]43)C2)OO1 (relative stereo; form 1) [listing 2 of 2 here] | 20.6 |
| C=C(c1ccccc1)[C@@H]1CO[C@@]2(CC[C@@]3(C)[C@H](CC[C@@H]4[C@@H]3CC[C@]3(C)[C@@H]([C@H](C)CCC(=O)OC)CC[C@@H]43)C2)OO1 (relative stereo; form 2) [listing 2 of 2 here] | 43.56 |
| C=C(c1ccc(Br)cc1)[C@@H]1CO[C@@]2(CC[C@@]3(C)[C@H](CC[C@@H]4[C@@H]3CC[C@]3(C)[C@@H](O)CC[C@@H]43)C2)OO1 (relative stereo; form 1) [listing 2 of 2 here] | 76.52 |
| C=C(c1ccc(Br)cc1)[C@@H]1CO[C@@]2(CC[C@@]3(C)[C@H](CC[C@@H]4[C@@H]3CC[C@]3(C)[C@@H]([C@H](C)C(C)=O)CC[C@@H]43)C2)OO1 (relative stereo; form 1) [listing 2 of 2 here] | 56.73 |
| C=C(c1ccc(F)cc1)[C@@H]1CO[C@@]2(CC[C@@]3(C)[C@H](CC[C@@H]4[C@@H]3CC[C@]3(C)[C@@H]([C@H](C)CCC(=O)OC)CC[C@@H]43)C2)OO1 (relative stereo; form 1) [listing 2 of 2 here] | 45.31 |
| C=C(c1ccc(Cl)cc1)[C@@H]1CO[C@@]2(CC[C@@]3(C)[C@H](CC[C@@H]4[C@@H]3CC[C@]3(C)[C@@H]([C@H](C)C(C)=O)CC[C@@H]43)C2)OO1 (relative stereo; form 2) [listing 2 of 2 here] | 34.65 |
| C=C(c1ccccc1)[C@@H]1CO[C@@]2(CC[C@@]3(C)[C@H](CC[C@@H]4[C@@H]3CC[C@]3(C)[C@@H](C(C)=O)CC[C@@H]43)C2)OO1 (relative stereo; form 1) [listing 2 of 2 here] | 79.89 |
| C=C(c1ccc(Cl)cc1)[C@@H]1CO[C@@]2(CC[C@@]3(C)[C@H](CC[C@@H]4[C@@H]3CC[C@]3(C)[C@@H](C(C)=O)CC[C@@H]43)C2)OO1 (relative stereo; form 1) [listing 2 of 2 here] | 90.98 |
| C=C(c1ccccc1)[C@@H]1CO[C@@]2(CC[C@@]3(C)[C@H](CC[C@@H]4[C@@H]3CC[C@]3(C)[C@@H](O)CC[C@@H]43)C2)OO1 (relative stereo; form 1) [listing 2 of 2 here] | 69.36 |
| C=C(c1ccc(F)cc1)[C@@H]1CO[C@@]2(CC[C@@]3(C)[C@H](CC[C@@H]4[C@@H]3CC[C@]3(C)[C@@H]([C@H](C)C(C)=O)CC[C@@H]43)C2)OO1 (relative stereo; form 1) [listing 2 of 2 here] | 86.26 |
